The target of series [1] is Cytochrome P450 2C9 (Homo sapiens, UniProt P11712). Description: Inhibition of CYP2C9 using MFC as substrate. The format is ADME. In short, it runs like this:
(§1)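 Human CYP450 inhibition was measured with isoform-specific fluorogenic probe substrates: CEC for 1A2 and 2C19, MFC for 2C9, AMMC for 2D6. Incubation was at 37 °C with an NADPH-regenerating system in 384-well format. Metabolite was quantified by fluorescence, and IC50 was obtained by curve fitting.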

For series [2], the system named is J82. The experiment in a line: Antiproliferative activity against human J82 cells after 72 hrs. The format is functional, cell-based. Particulars: J82, 72 h. Put shortly:
(§2)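 Bladder cancer lines from ATCC or DSMZ were seeded in 96-well plates (RT4, RT112 at 8500 cells/well; others at 5000 cells/well) in growth medium. Compound dilutions or DMSO were added 24 h later and incubated 72 h. Cells were fixed with glutaraldehyde, stained with 0.05% methylene blue and eluted with 3% HCl, then OD650 nm was read.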

For series [3], the target named is Cyclin-dependent kinase 1 (Homo sapiens, UniProt P06493). The experiment in a line: Inhibition of recombinant CDK1. In short, it runs like this:
(§3)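 Purified recombinant kinases under optimized conditions with peptide substrates. ATP was set at each kinase's Km. Phosphorylation was read by microfluidic mobility-shift separation of substrate and product; IC50 determined.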

Series [4] addresses RAC-alpha serine/threonine-protein kinase (Homo sapiens, UniProt P31749). The experiment in a line: Inhibition of recombinant PKBalpha. In short, it runs like this: as §3
The target in series [5] is MAP kinase-activated protein kinase 2 (Homo sapiens, UniProt P49137). Description: Inhibition of recombinant MK2. In short, it runs like this: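 Purified recombinant kinases with peptide substrates and ATP at each kinase's Km. Read-out was microfluidic mobility shift.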
In series [6] the target is T1, Cytochrome P450 1A2 (Homo sapiens, UniProt P05177).
T1 sequence (P05177 whole entry): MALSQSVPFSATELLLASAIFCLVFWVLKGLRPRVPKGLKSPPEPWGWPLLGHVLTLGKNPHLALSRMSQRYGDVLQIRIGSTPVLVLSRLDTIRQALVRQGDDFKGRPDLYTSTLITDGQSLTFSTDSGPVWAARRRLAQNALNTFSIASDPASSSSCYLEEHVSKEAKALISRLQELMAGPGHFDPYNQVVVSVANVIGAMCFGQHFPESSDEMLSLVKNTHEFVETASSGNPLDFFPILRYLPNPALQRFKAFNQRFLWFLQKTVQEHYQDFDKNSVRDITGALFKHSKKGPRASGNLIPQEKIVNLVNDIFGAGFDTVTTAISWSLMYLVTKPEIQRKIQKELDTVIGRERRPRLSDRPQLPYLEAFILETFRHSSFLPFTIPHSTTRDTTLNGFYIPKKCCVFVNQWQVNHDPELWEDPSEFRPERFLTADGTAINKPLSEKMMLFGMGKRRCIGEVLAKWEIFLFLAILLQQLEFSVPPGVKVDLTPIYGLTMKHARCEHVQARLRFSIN
The experiment in a line: Inhibition of CYP1A2 using CEC as substrate. Type of series: ADME. In short, it runs like this:
as §1

The species entered for series [7] is Rattus norvegicus. Description: Hepatic blood flow in Wistar rat. The format is ADME, organism-based, Liver.
For series [8], the target named is Phosphatidylinositol 4,5-bisphosphate 3-kinase catalytic subunit alpha isoform (Homo sapiens, UniProt P42336). Description: Inhibition of recombinant PI3Kalpha.
Chain of Phosphatidylinositol 4,5-bisphosphate 3-kinase catalytic subunit alpha isoform (P42336 whole entry, canonical isoform): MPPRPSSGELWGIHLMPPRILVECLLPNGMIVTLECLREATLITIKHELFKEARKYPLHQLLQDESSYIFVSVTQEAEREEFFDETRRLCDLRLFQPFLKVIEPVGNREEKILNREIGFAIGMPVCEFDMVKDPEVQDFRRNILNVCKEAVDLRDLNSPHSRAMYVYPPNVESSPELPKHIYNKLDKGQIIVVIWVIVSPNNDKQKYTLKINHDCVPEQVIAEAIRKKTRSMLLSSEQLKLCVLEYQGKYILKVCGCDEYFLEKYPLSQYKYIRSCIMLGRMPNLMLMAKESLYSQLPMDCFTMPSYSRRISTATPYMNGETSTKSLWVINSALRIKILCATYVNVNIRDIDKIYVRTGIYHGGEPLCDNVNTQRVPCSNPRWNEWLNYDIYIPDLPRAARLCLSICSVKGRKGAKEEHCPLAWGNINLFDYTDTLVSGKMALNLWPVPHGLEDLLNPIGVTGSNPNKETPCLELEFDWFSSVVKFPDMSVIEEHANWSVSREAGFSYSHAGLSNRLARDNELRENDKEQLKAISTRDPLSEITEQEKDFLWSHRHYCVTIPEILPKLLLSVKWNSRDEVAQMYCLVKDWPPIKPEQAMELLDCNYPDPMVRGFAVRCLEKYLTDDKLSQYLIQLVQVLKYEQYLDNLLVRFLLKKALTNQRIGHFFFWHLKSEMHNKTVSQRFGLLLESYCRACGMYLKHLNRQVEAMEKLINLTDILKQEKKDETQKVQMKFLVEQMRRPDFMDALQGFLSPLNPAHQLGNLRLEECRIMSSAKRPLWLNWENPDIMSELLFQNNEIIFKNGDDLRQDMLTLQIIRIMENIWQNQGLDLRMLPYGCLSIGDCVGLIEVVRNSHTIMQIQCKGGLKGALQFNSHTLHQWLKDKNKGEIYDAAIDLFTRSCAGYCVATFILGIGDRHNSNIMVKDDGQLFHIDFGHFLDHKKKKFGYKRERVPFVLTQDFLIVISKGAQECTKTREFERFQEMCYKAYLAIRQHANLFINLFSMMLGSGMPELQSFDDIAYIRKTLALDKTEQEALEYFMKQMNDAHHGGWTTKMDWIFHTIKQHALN
The target in series [9] is Phosphatidylinositol 3-kinase catalytic subunit type 3 (Homo sapiens, UniProt Q8NEB9). Description: Inhibition of recombinant VPS34 by luminescent kinase assay.
Chain of Phosphatidylinositol 3-kinase catalytic subunit type 3 (Q8NEB9 whole entry): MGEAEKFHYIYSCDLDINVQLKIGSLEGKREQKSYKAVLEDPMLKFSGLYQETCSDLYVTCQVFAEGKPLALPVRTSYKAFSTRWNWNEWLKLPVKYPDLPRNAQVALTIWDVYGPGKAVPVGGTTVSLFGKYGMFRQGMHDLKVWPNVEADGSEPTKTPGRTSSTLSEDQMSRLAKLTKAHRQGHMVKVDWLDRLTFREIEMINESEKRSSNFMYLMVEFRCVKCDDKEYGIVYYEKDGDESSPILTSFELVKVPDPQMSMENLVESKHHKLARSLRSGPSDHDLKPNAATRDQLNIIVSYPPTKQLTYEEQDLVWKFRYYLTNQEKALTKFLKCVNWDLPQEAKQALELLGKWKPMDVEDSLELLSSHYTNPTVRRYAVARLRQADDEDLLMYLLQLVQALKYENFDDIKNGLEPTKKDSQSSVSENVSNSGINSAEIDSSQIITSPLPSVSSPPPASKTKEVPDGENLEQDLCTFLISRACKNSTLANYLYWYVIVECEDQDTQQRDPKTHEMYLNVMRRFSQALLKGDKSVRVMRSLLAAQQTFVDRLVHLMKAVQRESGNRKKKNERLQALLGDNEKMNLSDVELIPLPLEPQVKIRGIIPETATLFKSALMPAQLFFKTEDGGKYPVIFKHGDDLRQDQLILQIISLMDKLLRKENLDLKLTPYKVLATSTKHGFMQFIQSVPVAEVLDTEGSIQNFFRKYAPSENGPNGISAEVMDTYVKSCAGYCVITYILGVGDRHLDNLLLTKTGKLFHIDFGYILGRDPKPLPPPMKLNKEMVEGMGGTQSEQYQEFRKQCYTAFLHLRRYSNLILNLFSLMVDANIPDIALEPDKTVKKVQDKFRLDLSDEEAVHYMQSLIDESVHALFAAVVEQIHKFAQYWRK
Series [10] addresses Ephrin type-A receptor 4 (Homo sapiens, UniProt P54764). Description: Inhibition of recombinant EPHA4. Put shortly: as §3
The target in series [11] is Cytochrome P450 2D6 (Homo sapiens, UniProt P10635). The experiment in a line: Inhibition of CYP2D6 using AMMC as substrate. Type of series: ADME. Put shortly:
as §1

Series [12] has as its system BaF3. Description: Antiproliferative activity against mouse wild type BAF3 cells assessed as decrease in cell viability by luminescence-based assay. Put shortly: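 IL-3-independent BaF3 or BaF3 Tel-TK cells were grown in RPMI-1640 with 10% FBS and seeded at 4250 cells/well in 384-well plates. Compound serially diluted in DMSO was pin-transferred, followed by 48 h at 37 °C, 5% CO2. Viability was read by Bright-Glo luciferase luminescence.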

Series [13] can be described thus: Apparent terminal half life in Wistar rat at 5 mg/kg, iv by LC-MS/MS analysis. The format is ADME, organism-based. More on the design: dose 5 mg/kg, route intravenous. Particulars: in vivo, read-out: t1/2 lambda z (converted). In short, it runs like this:
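Female Wistar rats. IV: 5 mg/kg into the femoral vein as a solution in NMP/PEG200 (1:9, v/v). Oral: monophosphate salt at 10 mg/kg (free base equivalents) as a solution in acetic acid–acetate buffer pH 4.6/PEG300. Plasma was taken by sublingual bleeding at 0.083–24 h, from staggered groups (n = 4) or one sequentially bled group. Assayed by LC-MS/MS (LOQ 10 ng/mL); noncompartmental analysis.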

A short description of series [14]: Half life in plasma of RT112/luc1 cells implanted athymic nude mouse at 20 mg/kg, po by LC/MS/MS analysis. More on the design: dose 20 mg/kg, route oral. Type of series: ADME, organism-based. In short, it runs like this: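 Female athymic nude mice carried subcutaneous RT112/luc1 tumors (5 × 10^6 cells in HBSS with 50% Matrigel, right flank; about 300–400 mm3). Dosed by oral gavage at 20 mg/kg as a suspension in PEG300/D5W (2:1, v/v). Groups (n = 4) were sacrificed at 0.083–24 h.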

The target in series [15] is Serine/threonine-protein kinase WNK1 (Homo sapiens, UniProt Q9H4A3). Description: Inhibition of recombinant WNK1. In short, it runs like this: as §3
Chain of Serine/threonine-protein kinase WNK1 (Q9H4A3 whole entry): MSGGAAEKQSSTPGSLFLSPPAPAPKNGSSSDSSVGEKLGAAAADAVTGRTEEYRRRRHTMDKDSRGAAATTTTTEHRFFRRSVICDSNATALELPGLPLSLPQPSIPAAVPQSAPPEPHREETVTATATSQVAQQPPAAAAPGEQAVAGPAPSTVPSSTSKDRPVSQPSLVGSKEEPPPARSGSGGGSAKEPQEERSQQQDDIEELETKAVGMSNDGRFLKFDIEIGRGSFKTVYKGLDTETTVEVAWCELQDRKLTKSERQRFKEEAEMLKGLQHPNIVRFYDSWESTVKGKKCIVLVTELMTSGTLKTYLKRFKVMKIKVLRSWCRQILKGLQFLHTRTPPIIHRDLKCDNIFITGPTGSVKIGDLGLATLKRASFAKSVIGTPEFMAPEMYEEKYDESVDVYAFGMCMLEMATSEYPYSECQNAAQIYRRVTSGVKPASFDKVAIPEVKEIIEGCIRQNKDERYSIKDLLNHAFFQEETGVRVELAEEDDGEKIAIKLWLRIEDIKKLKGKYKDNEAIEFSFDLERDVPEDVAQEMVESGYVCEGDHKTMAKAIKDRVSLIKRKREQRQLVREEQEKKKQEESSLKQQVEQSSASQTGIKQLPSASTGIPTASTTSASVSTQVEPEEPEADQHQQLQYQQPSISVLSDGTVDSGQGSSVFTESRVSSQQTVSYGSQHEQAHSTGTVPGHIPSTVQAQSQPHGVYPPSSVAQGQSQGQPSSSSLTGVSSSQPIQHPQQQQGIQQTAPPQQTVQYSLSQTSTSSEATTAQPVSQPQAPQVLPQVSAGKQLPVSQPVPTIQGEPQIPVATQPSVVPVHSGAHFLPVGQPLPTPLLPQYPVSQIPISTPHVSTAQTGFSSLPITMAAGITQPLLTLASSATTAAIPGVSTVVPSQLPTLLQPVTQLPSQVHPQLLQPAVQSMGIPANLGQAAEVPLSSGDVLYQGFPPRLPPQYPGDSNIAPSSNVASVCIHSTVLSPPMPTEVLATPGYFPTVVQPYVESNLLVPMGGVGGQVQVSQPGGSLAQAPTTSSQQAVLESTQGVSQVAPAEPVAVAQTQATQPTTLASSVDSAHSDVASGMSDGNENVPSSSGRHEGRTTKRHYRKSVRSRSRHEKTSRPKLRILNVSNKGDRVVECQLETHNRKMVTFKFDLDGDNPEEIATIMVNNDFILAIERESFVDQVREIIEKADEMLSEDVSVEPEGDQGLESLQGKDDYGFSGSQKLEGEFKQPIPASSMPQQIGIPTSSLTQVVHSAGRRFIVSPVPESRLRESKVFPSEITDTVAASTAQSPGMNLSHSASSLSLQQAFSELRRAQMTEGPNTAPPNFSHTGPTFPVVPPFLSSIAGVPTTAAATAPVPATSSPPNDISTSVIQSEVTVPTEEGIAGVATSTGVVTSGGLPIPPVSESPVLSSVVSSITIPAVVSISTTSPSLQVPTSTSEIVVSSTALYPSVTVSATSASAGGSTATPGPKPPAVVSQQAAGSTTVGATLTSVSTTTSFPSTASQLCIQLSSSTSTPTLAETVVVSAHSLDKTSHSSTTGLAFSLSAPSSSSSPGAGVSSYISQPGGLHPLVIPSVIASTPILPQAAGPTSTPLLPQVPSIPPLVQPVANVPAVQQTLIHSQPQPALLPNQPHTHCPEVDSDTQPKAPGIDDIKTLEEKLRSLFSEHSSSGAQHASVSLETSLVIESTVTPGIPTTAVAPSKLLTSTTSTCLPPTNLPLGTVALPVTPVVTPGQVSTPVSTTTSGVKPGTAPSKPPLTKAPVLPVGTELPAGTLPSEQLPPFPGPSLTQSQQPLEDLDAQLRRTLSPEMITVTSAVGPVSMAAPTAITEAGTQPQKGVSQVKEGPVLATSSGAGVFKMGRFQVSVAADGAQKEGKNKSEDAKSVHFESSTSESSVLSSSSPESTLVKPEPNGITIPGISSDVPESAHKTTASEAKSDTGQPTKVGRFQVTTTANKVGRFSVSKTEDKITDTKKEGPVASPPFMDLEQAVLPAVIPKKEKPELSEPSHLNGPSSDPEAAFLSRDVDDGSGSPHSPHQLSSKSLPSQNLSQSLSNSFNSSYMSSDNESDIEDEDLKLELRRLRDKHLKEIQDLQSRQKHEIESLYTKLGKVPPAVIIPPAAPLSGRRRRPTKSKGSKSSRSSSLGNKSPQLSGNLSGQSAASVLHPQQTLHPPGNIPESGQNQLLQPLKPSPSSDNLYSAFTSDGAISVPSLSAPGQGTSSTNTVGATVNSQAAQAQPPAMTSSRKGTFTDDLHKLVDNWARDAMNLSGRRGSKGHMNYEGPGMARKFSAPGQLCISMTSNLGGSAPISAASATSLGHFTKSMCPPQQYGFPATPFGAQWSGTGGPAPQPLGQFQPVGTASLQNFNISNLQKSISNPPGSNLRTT
Series [16] has as its system VM-CUB-1. Description: Antiproliferative activity against human VMCUB1 cells after 72 hrs. The format is functional, cell-based. Particulars: VM-CUB-1, 72 h. In short, it runs like this:
as §2

In series [17] the test system is Tumour. The experiment in a line: Cmax in tumor of RT112/luc1 cells implanted athymic nude mouse at 5 mg/kg, iv by LC/MS/MS analysis. Type of series: ADME, organism-based, Neoplasm. More on the design: dose 5 mg/kg, route intravenous. Particulars: in vivo. Put shortly: (§4)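 Female athymic nude mice carried subcutaneous RT112/luc1 tumors (5×10^6 cells, 50% Matrigel; about 300–400 mm3). Dosing was either 5 mg/kg iv by tail vein in NMP/PEG200 (1:9) or 20 mg/kg oral suspension in PEG300/D5W (2:1). Groups of mice (n = 4) were sacrificed at 0.083–24 h. Plasma and tumor levels were measured by LC-MS/MS (LOQ 5 ng/mL, 10 ng/g).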

Series [18] relates to Mus musculus. The experiment in a line: Toxicity in athymic nude mouse xenografted with human RT112 cells/luc1 assessed as increase in body weight at 30 mg/kg, po administered for 12 days. Particulars: in vivo, 288 h. Background: A xenograft is tissue or cells of one species grown in another, often human tumour cells in immunodeficient mice.
A short description of series [19]: Half life in tumor of RT112/luc1 cells implanted athymic nude mouse at 20 mg/kg, po by LC/MS/MS analysis. The format is ADME, organism-based, Neoplasm. More on the design: dose 20 mg/kg, route oral. Put shortly: as §4
The target of series [20] is Mitogen-activated protein kinase 1 (Homo sapiens, UniProt P28482). The experiment in a line: Inhibition of recombinant ERK2. In short, it runs like this:
as §3

Series [21] has as its system Rattus norvegicus. Description: Inhibition of FGFR autophosphorylation in RT112 tumor bearing nude rowett rat assessed as decrease in pMAPK concentration at 4.25 to 8.51 mg/kg, po administered as a single dose after 24 hrs by Western blot analysis. The format is functional, organism-based. Put shortly:
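RT112 subcutaneous xenografts in female nude Rowett rats (n = 4). Single oral gavage of the monophosphate salt at 4.25 or 8.51 mg/kg (free base equivalents) in acetic acid–acetate buffer pH 4.6/PEG300 (1:1). Tumors were collected at time points up to 24 h, frozen, homogenized and lysed. Western blots probed pFRS2(Tyr196) and pMAPK, with total FRS2, total MAPK or β-tubulin as loading controls.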

Data on one compound can be found in ChEMBL document CHEMBL1833940, “Discovery of 3-(2,6-dichloro-3,5-dimethoxy-phenyl)-1-{6-[4-(4-ethyl-piperazin-1-yl)-phenylamino]-pyrimidin-4-yl}-1-methyl-urea (NVP-BGJ398), a potent and selective inhibitor of the fibroblast growth factor receptor family of receptor tyrosine kinase” (J Med Chem, 2011).

What is called IC50 is the midpoint of a concentration-inhibition curve.

Active and inactive are the calls of the source. The rule behind the calls is not given here.

Chain of Cytochrome P450 2D6 (P10635 whole entry): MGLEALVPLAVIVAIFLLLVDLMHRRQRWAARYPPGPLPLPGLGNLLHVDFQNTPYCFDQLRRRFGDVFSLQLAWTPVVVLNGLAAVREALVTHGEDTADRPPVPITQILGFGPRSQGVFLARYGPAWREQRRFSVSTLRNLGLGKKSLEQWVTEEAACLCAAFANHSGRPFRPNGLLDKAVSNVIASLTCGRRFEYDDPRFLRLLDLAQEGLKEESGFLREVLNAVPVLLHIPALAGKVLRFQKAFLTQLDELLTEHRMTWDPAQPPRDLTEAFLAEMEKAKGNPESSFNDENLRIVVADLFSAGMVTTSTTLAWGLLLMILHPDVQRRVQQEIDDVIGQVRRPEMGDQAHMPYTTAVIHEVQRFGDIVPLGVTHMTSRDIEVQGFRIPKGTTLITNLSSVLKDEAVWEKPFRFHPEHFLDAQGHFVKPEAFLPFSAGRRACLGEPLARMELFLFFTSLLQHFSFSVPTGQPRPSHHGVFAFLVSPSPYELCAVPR
Chain of Cyclin-dependent kinase 1 (P06493 whole entry): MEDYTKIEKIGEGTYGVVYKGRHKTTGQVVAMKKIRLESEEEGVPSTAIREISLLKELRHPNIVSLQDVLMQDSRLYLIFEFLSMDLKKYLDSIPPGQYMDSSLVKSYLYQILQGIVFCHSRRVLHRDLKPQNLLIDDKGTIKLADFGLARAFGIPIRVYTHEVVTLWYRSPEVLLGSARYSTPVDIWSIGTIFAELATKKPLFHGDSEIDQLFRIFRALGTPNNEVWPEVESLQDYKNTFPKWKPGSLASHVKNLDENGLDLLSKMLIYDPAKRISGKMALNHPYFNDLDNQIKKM

With `CCN1CCN(c2ccc(Nc3cc(N(C)C(=O)Nc4c(Cl)c(OC)cc(OC)c4Cl)ncn3)cc2)CC1.O=P(O)(O)O` [INFIGRATINIB PHOSPHATE], the IC50 was more than 10 µM in series [1]; more than 3 µM in series [2]; more than 10 µM in series [3]; more than 10 µM in series [4]; more than 10 µM in series [5]; more than 10 µM in [6]. Further, the 50% inhibitory concentration (IC50) in series [8] was more than 9 µM; in series [9], more than 10 µM; in series [10], more than 10 µM; in series [11], more than 10 µM; in series [12], 1.86 µM; in [15], more than 10 µM. The 50% inhibitory concentration (IC50) is more than 3 µM in [16] and more than 10 µM in series [20]. In addition, the QH in series [7] amounted to 55 mL/min/kg. For the same compound, the half-life was 4.5 h in [13], 4.3 h in [14] and 13 h in series [19]. Besides, the Cmax in [17] came out at 1.68 nmol/g. Further, the Activity in [18] was found to be 10%. The inhibition entry in series [21] is “inactive”.
